beta cell repl: inducers of MIN6 beta-cell proliferation, primary screen, ATP luminescence, uHTS | MIN6 cells proliferation, ATPlite luminescence, 48 h; cells starved in 0.2% serum; 100% = growth in 10% serum | proliferation, % at 10 µM | actives 0.29% (n = 330,000) | AID 2380, 2010;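 active = compounds whose signal lies at least 3.5 SD above the mean of all wells on their plate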;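 also: 0% = DMSO-treated cells in low-serum medium and 100% = 10% serum control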
Calb FLC: C. albicans growth inhibition with fluconazole, primary screen, CaCi-2 strain, Alamar Blue fluorescence; C. albicans CaCi-2 + fluconazole, 48 h; growth inhibition, % (test concentration not listed); actives 0.57% (n = 300,000);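 active = growth inhibition above about 58% in most replicates, limit read from the data, passing the limit was not always enough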;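 also: all wells also contain fluconazole at 8 µg/ml as a sub-toxic cotreatment; 0% = median of DMSO wells and 100% = median of geldanamycin control wells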
Ins promoter up: insulin promoter activators in MIN6 cells, imaging, high-content screening, mouse beta cells | MIN6 insulin promoter-GFP reporter; hits give high values | z-score at 5 µM | actives 0.3% (n = 190,000) | AID 1625, 2009;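 active = z-score above 3 at 5 µM with at least 500 cells counted in the well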
HTR2A ag: mouse Htr2a agonists via beta-arrestin recruitment, primary screen, cell-based, luminescence; actives 0.66% (n = 360,000); activation, % at 7.6 µM; CHO-K1 mHTR2A beta-arrestin complementation; percent of 30 µM serotonin response; 5-hydroxytryptamine receptor 2A (Mus musculus), P35363; AID 624169, 2012;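 active = activation above a run cutoff, the mean activation of all tested compounds plus 3 SD, cut at about 14% in these data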;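 also: 0% = plate median of compound wells and 100% = 30 µM serotonin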
SR-BI HDL uptake: inhibitors of SR-BI mediated HDL lipid uptake, primary screen, ldlA[mSR-BI] cells, fluorescence, single point | inhibition, % at 12.5 µM | actives 0.96% (n = 320,000) | ldlA[mSR-BI] CHO cells, DiI-HDL uptake fluorescence, 3 h | Scavenger receptor class B member 1 (Mus musculus), Q61009 | AID 488896, 2010;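 active = mean replicate inhibition of at least 70% and a set share of replicates each scoring 70 or more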;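 also: 0% = median of neutral control wells and 100% = median of positive control wells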
Target sequence (Q61009 whole entry, looked up): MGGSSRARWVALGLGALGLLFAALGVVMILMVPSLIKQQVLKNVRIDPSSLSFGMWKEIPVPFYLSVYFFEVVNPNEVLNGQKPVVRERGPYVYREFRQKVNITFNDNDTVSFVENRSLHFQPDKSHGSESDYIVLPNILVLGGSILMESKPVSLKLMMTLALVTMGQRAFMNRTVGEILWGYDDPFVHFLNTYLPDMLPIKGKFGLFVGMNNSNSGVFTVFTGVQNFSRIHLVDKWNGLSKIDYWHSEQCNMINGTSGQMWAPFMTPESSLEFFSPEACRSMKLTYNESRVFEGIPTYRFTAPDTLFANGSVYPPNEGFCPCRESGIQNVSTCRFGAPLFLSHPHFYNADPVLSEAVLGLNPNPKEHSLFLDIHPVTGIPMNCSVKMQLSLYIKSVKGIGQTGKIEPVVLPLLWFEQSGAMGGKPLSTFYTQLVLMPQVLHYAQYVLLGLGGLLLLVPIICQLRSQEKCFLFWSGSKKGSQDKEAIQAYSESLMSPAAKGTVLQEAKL
SR-BI DiI-HDL act: activators of SR-BI mediated DiI-HDL uptake, primary screen, ldlA[mSR-BI] CHO cells, DiI fluorescence; 3 h; 100 = double the neutral-control signal; activation, % at 12.5 µM; actives 0.096% (n = 320,000); AID 504775, 2011;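 active = mean replicate activation of at least 60% and every replicate at or above 60%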;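 also: 0% = median plate neutral-control signal and 100% = twice that signal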
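system = CHO ldlA[mSR-BI] cells, LDL receptor-null, SR-BI overexpressing | medium = Ham's F12 with 0.5% BSA, HEPES 25 mM, pH 7.4 | probe or stimulus = DiI-HDL 10 µg/mL | compound dosing = single-point compound dose | incubation = compound exposure 3 h, 37 °C | technique = DiI fluorescence, bottom read | read-out = cell-associated DiI fluorescence as measure of HDL uptake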
OPRM1 ag: OPRM1 agonists via beta-arrestin recruitment, confirmation, counter-screen for mouse HTR2A agonist project, cell-based, luminescence, single concentration; shares compounds with HTR2A ag; U2OS OPRM1 beta-arrestin PathHunter; DMSO 0%, DAMGO 9.3 µM 100%; activation, % at 9.3 µM; actives 5.3% (n = 2,300); AID 624380, 2012;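 active = mean activation above the mean of DMSO-only wells plus 3 SD, cut at about 0.5% in these data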
m5-HT2A ag conf: mouse HTR2A agonists, beta-arrestin recruitment, confirmation, cell-based, luminescence, CHO-K1 PathHunter, triplicate; shares compounds with HTR2A ag; DMSO 0%, 30 µM serotonin 100%; activation, % at 7.6 µM; actives 19% (n = 2,300); AID 624381, 2012;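 active = mean activation across triplicates above the hit threshold derived in the original primary screen, cut at about 15% in these data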
Active calls of the source: *; / = no result shown. Compounds with a hit are over-represented: about 2.4% of the library has one in this group of screens.

SMILES	beta cell repl	Calb FLC	Ins promoter up	HTR2A ag	SR-BI HDL uptake	SR-BI DiI-HDL act	OPRM1 ag	m5-HT2A ag conf
COc1ccccc1CN1CC(C(=O)NCc2cc(C)on2)CCC1=O (stereo not given)	7	-12	/	16*	-30	30	0	2
COc1ccccc1CNS(=O)(=O)c1c(C)nc2scc(C)n2c1=O	-5	15	/	15*	2	-2	0	1
COc1ccc(NC(=O)CCc2nnc3ccc(N4CCC(C)CC4)nn23)cc1	-1	0	/	-5	4	-4	/	/
COc1ccc(NC(=O)Nc2nnc(-c3cccs3)s2)cc1	-2	-5	-0.36	9	/	/	/	/
CCCc1cc(=O)[nH]c(SCC(=O)Nc2ccc(Br)cc2)n1	-1	2	0.02	2	3	-3	/	/
CCN1C(C#N)=C(C#N)N=C(C)CC1(C)C	-1	-32	/	25*	-22	22	0	-4
COc1ccc(-c2csc(N3CCN(c4cc5c(cc4Cl)nc(-c4ccncc4)n5CCOCCO)CC3)n2)cc1	-4	24	/	-6	61	-61	/	/
Cc1cc2nc(-c3ccc(SCC(=O)Nc4ccc(S(=O)(=O)NC5CC5)cc4)nc3)[nH]c2cc1C	0	0	-0.36	-5	44	-44	/	/
CCC(=O)c1ccc(OCC(O)CN2CCN(c3ccccn3)CC2)cc1 (stereo not given)	-2	-1	/	29*	0	0	0	100*
CC(C)Cc1nnc(NC(=O)c2cc(-c3ccncc3)nc3ccccc23)s1	1	-1	-0.36	15*	-4	4	0	5
C[C@@H](NC(=O)Cn1cnc2c(OCc3ccccc3)ncnc21)c1cccc2ccccc12	-3	/	/	16*	17	-17	/	-1
O=C(NC1CCCCC1)N1CCNCC1	-3	-6	/	14*	10	-10	-1	-2
CCOC(=O)C1ON2CCCCC2C1(O)C(F)(F)F (stereo not given)	2	-4	-0.15	2	-11	11	/	/
Cc1ccc(F)cc1C(=O)N1CCCCC1c1cc(C(=O)Nc2ccccc2)no1 (stereo not given)	/	/	/	-4	/	/	/	/
COc1ccc(-c2csc(NC(=O)c3c(C)noc3C)n2)cc1OC	/	/	/	3	/	/	/	/
Cc1cc(C(=O)C(C)OC(=O)c2ccc(NC(=O)CC#N)cc2)c(C)n1-c1ccccc1 (stereo not given)	-7	0	/	-7	38	-38	/	/
CN(C)S(=O)(=O)c1ccc(NC(=O)Cn2nc(-c3ccc4c(c3)OCCO4)ccc2=O)cc1	/	/	/	15*	25	-25	0	-6
O=C(NCCO)/C(=C\c1cccs1)NC(=O)c1cccs1	-1	-3	0.15	24*	9	-9	0	-2
CN1CCN(C(c2ccc(F)cc2)c2ccc3cccnc3c2O)CC1 (stereo not given)	/	/	/	4	-10	10	/	/
COc1ccc(NC(=O)N2CCN(C(=O)Nc3ccc(OC)cc3)CC2)cc1	4	-2	0.07	0	7	-7	/	/
CC(C)C[C@H]1CN=C(N(C)C)N1CCCCc1ccccc1	-8	/	/	20*	-6	6	0	-3
CC(C)CCC1(C)NC(=O)N(CC(=O)Nc2ccc3c(c2)OCCO3)C1=O (stereo not given)	1	/	/	-2	-56	56	/	/
COc1ccc2c3n(nc2c1)CCN=C3c1ccc(Cl)cc1	-2	/	/	17*	-2	2	0	-5
Cc1ccc(N(Cc2ccccc2)C(=O)c2ccc(S(=O)(=O)N3CCOCC3)cc2)cc1	-2	6	/	3	31	-31	/	/
O=[N+]([O-])c1ccc(NN=Cc2ccc(O)cc2O)nc1	/	/	/	-9	46	-46	/	/
SMILES	beta cell repl	Calb FLC	Ins promoter up	HTR2A ag	SR-BI HDL uptake	SR-BI DiI-HDL act	OPRM1 ag	m5-HT2A ag conf
CN1OC[C@@H]2CN(C(=S)NCCc3ccccc3)[C@H](c3ccc(-n4ccnc4)cc3)C[C@@H]21	/	/	/	-3	/	/	/	/
CN(C)CCNC(=O)c1cccc(-c2cnc3c(NC=O)cc(/C=C/c4ccccc4)cn23)c1	/	/	/	-13	/	/	/	/
COc1ccc(-n2c(SCC(=O)NCC3CCCO3)nc3c(c2=O)SCC3)cc1 (stereo not given)	3	-4	/	15*	-11	/	-1	-5
CCOc1cccc(/C=C(/C#N)c2nc3ccccc3[nH]2)c1OCC(=O)O	0	4	/	0	-25	25	/	/
O=C(CCN1CCN(c2ccccc2F)CC1)Nc1ccc2c(c1)OCO2	-3	-18	0.25	18*	25	-25	0	59*
Cc1cc(Cl)nc(-n2nc(C)cc2C)n1	-1	-5	0.03	16*	/	/	-1	-3
Cc1csc(=O)n1CC(=O)OCC(=O)NNC(=O)c1ccc([N+](=O)[O-])cc1	-4	2	/	15*	-14	14	0	1
COc1ccc(C)cc1S(=O)(=O)N(C)CC(=O)NCc1ccco1	1	-1	0.06	16*	10	-10	-1	-3
Cc1ccc(-n2c(CNc3ccc(F)cc3)nnc2SCC(=O)O)cc1	1	0	0.41	0	17	-17	/	/
CCN(CC(=O)Nc1c(F)cccc1F)C(=O)CN1C(=O)NC2(CCCC2)C1=O	3	1	/	0	-21	21	/	/
O=C(Cc1ccccc1)N1CCN(c2ncccn2)CC1	-2	-21	0.5	-1	-16	16	/	/
COC(=O)N1CCCCC1c1cc(C(=O)Nc2cccc3c2CCCC3)no1 (stereo not given)	/	/	/	17*	/	/	0	-3

Source: PubChem (several laboratories)
